Results collected from several papers.
Protocols differ between the studies behind these lines. pIC50: −log10 of the molar value.

`CCCC(=O)Nc1cccc(NC(=O)c2ccccc2Br)c1` gave a compound remaining of 2% (chemical stability; mouse, plasma; 5 µM, 5 h, pH 7.4).
With `CC(=O)c1ccc2c(c1)N(CCCN(C)C)c1ccccc1S2` the CC50 was 18 µM (CEM-SS; cell growth or viability, XTT; 6 days).
With `O=[N+]([O-])c1ccc(-c2nc3cccc(O)c3[nH]2)o1` the CC50 was 90 µM (CEM-SS; cell growth or viability, resazurin; 72 h).
`C=C(C)[C@H](CC=C(C)C)Cc1c(O)cc(O)c2c1O[C@H](c1ccccc1O)CC2=O` gave a pIC50 of 4.55 (COLO 205; cell growth or viability, MTT; 48 h).
`Oc1c(-n2ccnn2)cnn1-c1cc(N2CCOCC2)ncn1` gave a clearance of 11.7 mL/min/kg (female monkey, plasma; intravenous, 1 mg/kg).
For `N=C(N)c1ccc(OCCCCCOc2ccc(C(=N)N)cc2)cc1`, the pIC50 was 5.12 (L6; cell growth or viability, resazurin; 70 h).
`COc1cccc2c1C(=O)c1c(O)c3c(c(O)c1C2=O)C[C@@](O)(C(=O)CO)C[C@@H]3O[C@H]1C[C@H](N)[C@H](O)[C@H](C)O1` has a pIC50 of 6.30 (COLO 205; cell growth or viability, MTT; 48 h).
`CCC(=O)C[C@H](O)C[C@@H](C)C[C@H](NC(=O)[C@@H]1C[C@H](C)CN1C(=O)/C=C/[C@@H](C)CC)C(=O)N[C@H](C(=O)NC(C)(C)C(=O)N[C@@H](CC(C)C)C(=O)N[C@@H](CC(C)C)C(=O)NC(C)(C)C(=O)NC(C)(C)C(=O)NCCC(=O)N[C@@H](C)CN(C)C)[C@H](O)C(C)C` has a pIC50 of 6.59 (L6; cell growth or viability, resazurin; 68 h).
For `Nc1nc(-c2cc(F)cc(NC(=O)Nc3cc(F)cc(-c4c[nH]c(N)n4)c3)c2)c[nH]1`, the compound remaining was greater than 80% (metabolic stability; human, liver microsomes; 5 µM, 1 h, pH 7.4).
The CC50 of `Nc1ccn([C@@H]2CS[C@H](CO)O2)c(=O)n1` is reported as greater than 1000 µM (HepG2.2.15; cell growth or viability, MTT; 6 days).
For `Nc1nc(-c2ccc(NC(=O)Nc3ccc(-c4c[nH]c(N)n4)c(F)c3)cc2F)c[nH]1`, the compound remaining was greater than 80% (metabolic stability; human, liver microsomes; 5 µM, 1 h, pH 7.4).
For `O=C(CCCO)N1N=C(c2c(-c3ccc(Cl)cc3)c3ccccc3[nH]c2=O)CC1c1ccc(Cl)cc1` (stereo not drawn), the compound remaining was 52% (metabolic stability; human, liver microsomes; 1 µM, 10 min, pH 7.4).
